Measurements published in ChEMBL document CHEMBL1124820, “Total synthesis of the four stereoisomers of dihexadecanoyl phosphatidylinositol and the substrate stereospecificity of human erythrocyte membrane phosphatidylinositol 4-kinase” (J Med Chem, 1990).

Key:
[1] = molecular target: T1, Phosphatidylinositol 4-kinase, PI4K (Homo sapiens) (UniProt Q9BTU6+Q8TCG2+Q9UBF8+P42356); experiment: Rate of phosphorylation was determined with that of mammalian PI using human erythrocyte PI 4-kinase at 200 uM substrate; type: functional
T1 sequence (P42356 whole entry, looked up): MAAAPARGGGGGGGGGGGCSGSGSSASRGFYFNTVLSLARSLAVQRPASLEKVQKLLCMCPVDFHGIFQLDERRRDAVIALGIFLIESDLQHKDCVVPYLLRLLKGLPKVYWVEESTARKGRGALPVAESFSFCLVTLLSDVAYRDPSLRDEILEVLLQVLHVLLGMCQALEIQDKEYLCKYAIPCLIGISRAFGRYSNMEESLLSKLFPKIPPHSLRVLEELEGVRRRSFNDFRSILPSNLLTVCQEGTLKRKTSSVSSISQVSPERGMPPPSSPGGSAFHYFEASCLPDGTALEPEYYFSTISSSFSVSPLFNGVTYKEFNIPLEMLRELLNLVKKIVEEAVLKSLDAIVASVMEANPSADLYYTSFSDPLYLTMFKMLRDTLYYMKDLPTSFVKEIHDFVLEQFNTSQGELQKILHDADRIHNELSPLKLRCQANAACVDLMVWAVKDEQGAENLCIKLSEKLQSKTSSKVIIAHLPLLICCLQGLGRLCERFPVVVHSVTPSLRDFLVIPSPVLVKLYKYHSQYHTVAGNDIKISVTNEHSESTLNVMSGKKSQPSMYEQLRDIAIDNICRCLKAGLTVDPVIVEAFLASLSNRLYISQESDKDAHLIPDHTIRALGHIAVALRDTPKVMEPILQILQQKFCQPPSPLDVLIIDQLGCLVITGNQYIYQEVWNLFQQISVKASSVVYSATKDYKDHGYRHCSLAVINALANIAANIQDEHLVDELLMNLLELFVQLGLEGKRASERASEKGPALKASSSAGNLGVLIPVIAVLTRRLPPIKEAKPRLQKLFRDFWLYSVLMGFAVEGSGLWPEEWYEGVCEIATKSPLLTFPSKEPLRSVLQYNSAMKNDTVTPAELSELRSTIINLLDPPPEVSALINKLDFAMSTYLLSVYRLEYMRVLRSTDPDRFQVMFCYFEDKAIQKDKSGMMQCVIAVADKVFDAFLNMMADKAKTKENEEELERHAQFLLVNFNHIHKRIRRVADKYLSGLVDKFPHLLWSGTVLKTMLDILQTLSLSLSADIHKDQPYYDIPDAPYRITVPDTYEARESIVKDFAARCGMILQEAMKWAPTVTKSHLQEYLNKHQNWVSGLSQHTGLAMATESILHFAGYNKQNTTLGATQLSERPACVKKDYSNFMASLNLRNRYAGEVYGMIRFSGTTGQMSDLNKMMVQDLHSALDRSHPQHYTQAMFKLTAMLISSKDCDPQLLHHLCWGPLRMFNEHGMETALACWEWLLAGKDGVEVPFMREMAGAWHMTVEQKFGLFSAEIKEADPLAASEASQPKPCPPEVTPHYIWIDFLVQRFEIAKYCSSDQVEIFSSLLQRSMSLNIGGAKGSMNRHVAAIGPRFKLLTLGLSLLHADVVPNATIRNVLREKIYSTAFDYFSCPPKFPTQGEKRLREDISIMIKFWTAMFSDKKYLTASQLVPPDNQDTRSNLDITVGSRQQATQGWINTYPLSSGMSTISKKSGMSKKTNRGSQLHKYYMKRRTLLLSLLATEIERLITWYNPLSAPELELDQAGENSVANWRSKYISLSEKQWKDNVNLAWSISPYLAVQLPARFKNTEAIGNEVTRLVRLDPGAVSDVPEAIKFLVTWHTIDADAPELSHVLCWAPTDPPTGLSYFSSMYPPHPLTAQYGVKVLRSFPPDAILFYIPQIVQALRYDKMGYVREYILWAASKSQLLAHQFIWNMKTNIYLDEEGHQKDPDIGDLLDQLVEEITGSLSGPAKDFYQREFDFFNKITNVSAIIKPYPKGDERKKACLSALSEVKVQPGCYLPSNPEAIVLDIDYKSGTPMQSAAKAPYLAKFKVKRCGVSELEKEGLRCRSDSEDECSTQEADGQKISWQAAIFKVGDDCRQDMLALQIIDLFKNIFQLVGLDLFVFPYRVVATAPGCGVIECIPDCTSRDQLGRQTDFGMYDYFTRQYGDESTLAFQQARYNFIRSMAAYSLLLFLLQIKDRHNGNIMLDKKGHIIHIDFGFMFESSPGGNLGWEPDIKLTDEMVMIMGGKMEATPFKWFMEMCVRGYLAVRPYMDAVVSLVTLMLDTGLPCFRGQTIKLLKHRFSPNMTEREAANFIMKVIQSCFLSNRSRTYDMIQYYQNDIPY
T1 sequence (Q8TCG2 whole entry, looked up): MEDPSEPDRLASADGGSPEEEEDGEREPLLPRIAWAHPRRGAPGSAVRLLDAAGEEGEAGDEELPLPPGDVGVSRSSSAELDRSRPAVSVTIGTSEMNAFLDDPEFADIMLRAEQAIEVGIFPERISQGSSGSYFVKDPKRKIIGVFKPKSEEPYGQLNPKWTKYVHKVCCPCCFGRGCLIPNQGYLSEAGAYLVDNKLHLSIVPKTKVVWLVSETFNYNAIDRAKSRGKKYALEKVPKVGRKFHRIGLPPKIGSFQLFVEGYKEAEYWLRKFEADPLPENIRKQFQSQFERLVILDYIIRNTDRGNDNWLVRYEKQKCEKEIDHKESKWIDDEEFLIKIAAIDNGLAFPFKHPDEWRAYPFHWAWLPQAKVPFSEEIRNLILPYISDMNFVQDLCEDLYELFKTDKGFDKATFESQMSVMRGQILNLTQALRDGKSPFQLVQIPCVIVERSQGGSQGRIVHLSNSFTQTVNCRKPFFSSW
T1 sequence (Q9BTU6 whole entry, looked up): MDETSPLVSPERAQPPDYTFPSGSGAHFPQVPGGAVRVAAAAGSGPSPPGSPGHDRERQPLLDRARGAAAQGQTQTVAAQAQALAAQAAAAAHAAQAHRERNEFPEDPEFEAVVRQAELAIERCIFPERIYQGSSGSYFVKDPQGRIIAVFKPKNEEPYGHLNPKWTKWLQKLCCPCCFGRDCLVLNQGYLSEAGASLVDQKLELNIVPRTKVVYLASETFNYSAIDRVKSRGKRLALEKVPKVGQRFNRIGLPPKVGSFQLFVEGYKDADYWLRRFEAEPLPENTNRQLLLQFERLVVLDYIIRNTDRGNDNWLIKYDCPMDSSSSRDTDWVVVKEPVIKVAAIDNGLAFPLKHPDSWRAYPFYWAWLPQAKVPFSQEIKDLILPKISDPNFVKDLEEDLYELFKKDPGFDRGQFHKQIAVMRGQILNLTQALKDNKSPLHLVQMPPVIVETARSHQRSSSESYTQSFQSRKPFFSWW
T1 sequence (Q9UBF8 whole entry, looked up): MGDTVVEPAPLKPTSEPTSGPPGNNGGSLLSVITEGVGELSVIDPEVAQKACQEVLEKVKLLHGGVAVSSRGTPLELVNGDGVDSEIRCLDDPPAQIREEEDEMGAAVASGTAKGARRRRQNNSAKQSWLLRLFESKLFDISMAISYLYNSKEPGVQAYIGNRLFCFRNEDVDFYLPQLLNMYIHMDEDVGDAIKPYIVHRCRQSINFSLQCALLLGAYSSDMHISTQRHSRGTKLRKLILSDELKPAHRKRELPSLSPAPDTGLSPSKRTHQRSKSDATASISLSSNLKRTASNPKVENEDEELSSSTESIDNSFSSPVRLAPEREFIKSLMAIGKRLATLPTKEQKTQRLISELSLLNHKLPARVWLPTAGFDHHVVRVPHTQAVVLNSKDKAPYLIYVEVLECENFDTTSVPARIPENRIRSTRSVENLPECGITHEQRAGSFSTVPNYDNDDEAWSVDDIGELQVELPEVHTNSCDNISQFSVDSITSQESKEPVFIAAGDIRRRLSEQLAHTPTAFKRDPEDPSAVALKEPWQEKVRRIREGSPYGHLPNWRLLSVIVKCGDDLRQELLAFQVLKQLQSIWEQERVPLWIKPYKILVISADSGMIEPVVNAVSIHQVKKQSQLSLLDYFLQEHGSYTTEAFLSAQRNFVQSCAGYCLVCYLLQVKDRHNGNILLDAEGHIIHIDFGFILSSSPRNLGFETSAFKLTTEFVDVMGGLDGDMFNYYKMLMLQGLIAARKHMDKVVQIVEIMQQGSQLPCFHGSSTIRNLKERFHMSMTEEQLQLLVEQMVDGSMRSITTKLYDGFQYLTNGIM
In short: (§1)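 Enzyme was extracted with Triton X-100 from human erythrocyte membranes and purified about 90-fold. Substrate at 200 μM final was tested in mixed micelles with 0.3% Triton X-100, 100 μM [γ-32P]ATP, 15 mM MgCl2, 1 mM EGTA, 1 mM DTT, 0.1 M NaCl and 50 mM HEPES pH 7.4 at 30 °C. Reactions were stopped with acidified CHCl3/MeOH, and organic-phase 32P was counted. Rates were expressed relative to mammalian PI, triplicate, mean ± SE.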

[2] = molecular target: T1, Phosphatidylinositol 4-kinase, PI4K (Homo sapiens); experiment: Percent relative rate of phosphorylation was determined using human erythrocyte PI 4-kinase; type: functional; in short: as §1

| Rate of formation [1] | Relative rate [2] | SMILES |
| --- | --- | --- |
| 23.5 pmol/min | 100% | CCCCCCCCCCCCCCCC(=O)OCC(COP(=O)(O)OC1C(O)C(O)C(O)C(O)C1O)OC(=O)CCCCCCCCCCCCCCC (stereo in doubt; 10b) |
| 24.9 pmol/min | 106% | CCCCCCCCCCCCCCCC(=O)OCC(COP(=O)(O)OC1C(O)C(O)C(O)C(O)C1O)OC(=O)CCCCCCCCCCCCCCC (stereo in doubt; 10a) |
| 0.76 pmol/min | 3.2% | CCCCCCCCCCCCCCCC(=O)OCC(COP(=O)(O)OC1C(O)C(O)C(O)C(O)C1O)OC(=O)CCCCCCCCCCCCCCC (stereo in doubt; 10d) |
| 23.5 pmol/min | 100% | CCCCC/C=C/C/C=C/C/C=C/C/C=C/CCCC(=O)OC(COC(=O)CCCCCCCCCCCCCCCCC)COP(=O)(O)OC1C(O)C(O)C(O)C(O)C1O (stereo not given) |
| 1.01 pmol/min | 4.3% | CCCCCCCCCCCCCCCC(=O)OCC(COP(=O)(O)OC1C(O)C(O)C(O)C(O)C1O)OC(=O)CCCCCCCCCCCCCCC (stereo in doubt; 10c) |
